Test results reported in PubChem BioAssay.
Activity calls are given as the source filed them.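 How the source made its calls, unless noted: active means GFP response above 150% of the DMSO level; inconclusive means fewer than 70 events counted for a yeast strain; inactive means the rest.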

What was measured:
[1] = RPL19A-GFP modulators, yeast TOR pathway, confirmation, cell-based, S. cerevisiae, flow cytometry, cherry picks, mother/daughter gates (AID 2270;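 active means GFP response below 50% of the DMSO control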); details: S. cerevisiae RPL19A-GFP strain, 3 h, at 10 µM, stronger effect = lower value, 100 = same GFP as DMSO wells
[2] = LAP4-GFP expression modulators in yeast, confirmation, cell-based, cherry picks, flow cytometry, mother/daughter gates (AID 2271;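 active means GFP response above 150% of the DMSO control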;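 further: ratio of sample to DMSO plate mean so 100% equals DMSO level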); details: S. cerevisiae LAP4-GFP strain, 3 h, at 10 µM, stronger effect = higher value, 100 means same as DMSO control
Outline: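 System: Alexa 633-stained baker's yeast GFP-fusion strain / Medium: synthetic complete (SC) yeast growth medium / Doses: compound at 10 µM, single point / Times: 3 h treatment at 30 °C with rotation / Detection: HT flow cytometry, GFP fluorescence channel / Benchmarks: DMSO-only negative wells, rapamycin 400 ng/mL positive wells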

[3] = modulators of MEP2-GFP levels in yeast, confirmation, S. cerevisiae, flow cytometry GFP, cherry picks (AID 2272;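 active means GFP response above 150% of the DMSO control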;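 further: ratio of well signal to plate DMSO mean so 100% equals DMSO level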); details: S. cerevisiae MEP2-GFP strain, 3 h, at 10 µM, stronger effect = higher value
[4] = AGP1-GFP expression modulators, hit retest, confirmation, cell-based, flow cytometry, S. cerevisiae, cherry picks (AID 2273);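 further: median GFP channel fluorescence over the whole cell population gate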; details: S. cerevisiae AGP1-GFP strain, 3 h, at 10 µM
[5] = modulators of CIT2-GFP expression in yeast, confirmation, S. cerevisiae, GFP fusion, cherry picks, mother/daughter gates (AID 2274); details: S. cerevisiae CIT2-GFP strain, flow cytometry, 3 h, at 10 µM, stronger effect = higher value
[6] = measured here: daughter cell gate
[7] = measured here: mother cell gate
[8] = measured here: daughter cell gate response
[9] = measured here: mother cell gate response

Row | SMILES | GFP response vs DMSO [1] | GFP response vs DMSO [1, 6] [%] | GFP response vs DMSO [1, 7] [%] | GFP response relative to DMSO [2] | GFP response relative to DMSO [2, 8] [%] | GFP response relative to DMSO [2, 9] [%] | GFP response vs DMSO [3] | GFP response, % of DMSO [4] | GFP response, % of DMSO [5] | GFP response, % of DMSO [5, 6] [%] | GFP response, % of DMSO [5, 7] [%]
1 | O=S(=O)(c1ccc(Cl)cc1)c1ccccn1 | 96.2% (inactive) | 96.4 | 95.8 | 94.1% (inactive) | 96 | 93.4 | 101% (inactive) | 98.2% (inactive) | 103% (inactive) | 101 | 105
2 | O=S(=O)(/N=C(/Sc1ccccc1)c1ccccc1)c1ccccc1 | 92% (inactive) | 92.5 | 89.8 | 179% (active) | 152 | 180 | 106% (inactive) | 101% (inactive) | 84.7% (inactive) | 88.7 | 79.2
3 | N#C/C(C(=O)Nc1ccc(Cl)cc1)=C(/S)Nc1ccccc1 | 98.8% (inactive) | 98.9 | 99.3 | 105% (inactive) | 104 | 104 | 101% (inactive) | 100% (inactive) | 105% (inactive) | 105 | 105
4 | COC(=O)c1ccc(/C=C/C(=O)c2ccc(OC)c(OC)c2)cc1 | 101% (inactive) | 101 | 99.6 | 113% (inactive) | 110 | 117 | 104% (inactive) | 102% (inactive) | 104% (inactive) | 106 | 102
5 | O=[N+]([O-])c1ccc(S(=O)(=O)c2cccc(C(F)(F)F)c2)nc1 | 81.9% (inactive) | 92.5 | 75 | 240% (active) | 180 | 221 | 157% (inactive) | 122% (inactive) | 128% (inactive) | 149 | 110
6 | COc1cc(NC(=O)c2ccccc2[N+](=O)[O-])ccc1NC(=O)c1cc2ccccc2o1 | 101% (inactive) | 99.1 | 101 | 97% (inactive) | 97.5 | 97.3 | 103% (inactive) | 101% (inactive) | 97.3% (inactive) | 97.4 | 95.6
7 | COc1ccc(N2C(=O)CC(Sc3nccc(C)n3)C2=O)cc1 (configuration not stated) | 97.2% (inactive) | 98 | 96.5 | 98.8% (inactive) | 101 | 98.5 | 104% (inactive) | 107% (inactive) | 99.3% (inactive) | 96.4 | 100
8 | Cc1cccc(CS(=O)(=O)c2ncc(Cl)c(C(=O)NCc3ccc4c(c3)OCO4)n2)c1 | 99.7% (inactive) | 99 | 102 | 90.2% (inactive) | 91 | 91.1 | 102% (inactive) | 98.7% (inactive) | 107% (inactive) | 105 | 108
9 | CSc1ccc(/C=N/NC(=O)c2ccc(O)cc2)cc1 | 97.8% (inactive) | 98.1 | 98.5 | 97% (inactive) | 97.5 | 96.2 | 103% (inactive) | 103% (inactive) | 103% (inactive) | 103 | 103
10 | Cc1ccc(S(=O)(=O)/N=C(\Sc2ccccc2)c2ccccc2)cc1 | 99.5% (inactive) | 98.3 | 98.6 | 151% (active) | 134 | 148 | 106% (inactive) | 97.3% (inactive) | 92.1% (inactive) | 92.7 | 87.5
11 | CCn1cc([N+](=O)[O-])c(C(=O)Nc2nc(-c3ccc(C)c(C)c3)c(C)s2)n1 | 98.8% (inactive) | 98.6 | 99.2 | 95.4% (inactive) | 97.6 | 94 | 100% (inactive) | 101% (inactive) | 99.7% (inactive) | 99.1 | 97.3
12 | O=C1CCN(S(=O)(=O)c2ccccc2)C2CCCCC12 (configuration not stated) | 98% (inactive) | 97.8 | 98.1 | 102% (inactive) | 102 | 100 | 106% (inactive) | 100% (inactive) | 108% (inactive) | 104 | 101
